Reference: ChEMBL document CHEMBL4043295, “Marbostat-100 Defines a New Class of Potent and Selective Antiinflammatory and Antirheumatic Histone Deacetylase 6 Inhibitors” (J Med Chem, 2018)
pKi: −log10 of the molar value. Values belong to the molecule of their own block, whether it stands above or below them. Activity calls are given as the source filed them. The calls are words filed in the database; no cut-off is given here.

Columns and labels:
Histone deacetylase 8 = biological target: T1, Histone deacetylase 8 (Homo sapiens, UniProt Q9BY41); assay: Inhibition of recombinant human C-terminal His-tagged HDAC8 (1 to 377 residues) expressed in baculovirus-infected insect cells using RHK(Ac)K(Ac)AMC as substrate after 60 mins by fluorimeter
T1 sequence (Q9BY41 whole entry): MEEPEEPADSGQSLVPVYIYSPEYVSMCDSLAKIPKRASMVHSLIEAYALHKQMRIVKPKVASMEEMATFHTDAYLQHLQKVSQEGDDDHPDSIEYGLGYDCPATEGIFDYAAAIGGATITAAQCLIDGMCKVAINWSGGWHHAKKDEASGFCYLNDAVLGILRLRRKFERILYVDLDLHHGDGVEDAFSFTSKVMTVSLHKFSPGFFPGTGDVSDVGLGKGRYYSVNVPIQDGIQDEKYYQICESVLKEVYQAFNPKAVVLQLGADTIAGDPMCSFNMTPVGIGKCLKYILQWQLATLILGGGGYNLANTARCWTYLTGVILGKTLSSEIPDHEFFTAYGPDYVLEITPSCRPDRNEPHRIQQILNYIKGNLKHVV

Histone deacetylase 2 = Histone deacetylase 2 (Homo sapiens, UniProt Q92769); assay: Inhibition of full length recombinant human C-terminal GST-tagged HDAC2 expressed in baculovirus-infected insect cells using RHKK(Ac)AMC as substrate after 60 mins by fluorimeter
Histone deacetylase 2, sequence (Q92769 whole entry): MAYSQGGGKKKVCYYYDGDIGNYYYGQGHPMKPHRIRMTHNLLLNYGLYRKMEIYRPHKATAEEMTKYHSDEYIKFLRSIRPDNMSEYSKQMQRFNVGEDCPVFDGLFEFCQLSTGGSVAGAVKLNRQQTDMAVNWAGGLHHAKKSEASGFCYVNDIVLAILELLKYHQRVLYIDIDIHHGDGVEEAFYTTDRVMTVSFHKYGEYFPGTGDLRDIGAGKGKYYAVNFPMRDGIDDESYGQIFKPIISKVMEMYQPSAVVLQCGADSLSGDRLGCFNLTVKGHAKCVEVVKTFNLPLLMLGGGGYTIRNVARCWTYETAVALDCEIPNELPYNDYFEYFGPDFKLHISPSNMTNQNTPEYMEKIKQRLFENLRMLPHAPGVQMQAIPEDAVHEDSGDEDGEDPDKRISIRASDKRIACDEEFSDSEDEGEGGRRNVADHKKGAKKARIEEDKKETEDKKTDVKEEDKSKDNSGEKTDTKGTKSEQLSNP

[1] = biological target: T2, Protein deacetylase HDAC6 (Homo sapiens, UniProt Q9UBN7); assay: Inhibition of full length recombinant human N-terminal GST-tagged HDAC6 expressed in baculovirus-infected Sf9 insect cells using RHKK(Ac)AMC as substrate after 90 mins by fluorimeter
T2 sequence (Q9UBN7 whole entry): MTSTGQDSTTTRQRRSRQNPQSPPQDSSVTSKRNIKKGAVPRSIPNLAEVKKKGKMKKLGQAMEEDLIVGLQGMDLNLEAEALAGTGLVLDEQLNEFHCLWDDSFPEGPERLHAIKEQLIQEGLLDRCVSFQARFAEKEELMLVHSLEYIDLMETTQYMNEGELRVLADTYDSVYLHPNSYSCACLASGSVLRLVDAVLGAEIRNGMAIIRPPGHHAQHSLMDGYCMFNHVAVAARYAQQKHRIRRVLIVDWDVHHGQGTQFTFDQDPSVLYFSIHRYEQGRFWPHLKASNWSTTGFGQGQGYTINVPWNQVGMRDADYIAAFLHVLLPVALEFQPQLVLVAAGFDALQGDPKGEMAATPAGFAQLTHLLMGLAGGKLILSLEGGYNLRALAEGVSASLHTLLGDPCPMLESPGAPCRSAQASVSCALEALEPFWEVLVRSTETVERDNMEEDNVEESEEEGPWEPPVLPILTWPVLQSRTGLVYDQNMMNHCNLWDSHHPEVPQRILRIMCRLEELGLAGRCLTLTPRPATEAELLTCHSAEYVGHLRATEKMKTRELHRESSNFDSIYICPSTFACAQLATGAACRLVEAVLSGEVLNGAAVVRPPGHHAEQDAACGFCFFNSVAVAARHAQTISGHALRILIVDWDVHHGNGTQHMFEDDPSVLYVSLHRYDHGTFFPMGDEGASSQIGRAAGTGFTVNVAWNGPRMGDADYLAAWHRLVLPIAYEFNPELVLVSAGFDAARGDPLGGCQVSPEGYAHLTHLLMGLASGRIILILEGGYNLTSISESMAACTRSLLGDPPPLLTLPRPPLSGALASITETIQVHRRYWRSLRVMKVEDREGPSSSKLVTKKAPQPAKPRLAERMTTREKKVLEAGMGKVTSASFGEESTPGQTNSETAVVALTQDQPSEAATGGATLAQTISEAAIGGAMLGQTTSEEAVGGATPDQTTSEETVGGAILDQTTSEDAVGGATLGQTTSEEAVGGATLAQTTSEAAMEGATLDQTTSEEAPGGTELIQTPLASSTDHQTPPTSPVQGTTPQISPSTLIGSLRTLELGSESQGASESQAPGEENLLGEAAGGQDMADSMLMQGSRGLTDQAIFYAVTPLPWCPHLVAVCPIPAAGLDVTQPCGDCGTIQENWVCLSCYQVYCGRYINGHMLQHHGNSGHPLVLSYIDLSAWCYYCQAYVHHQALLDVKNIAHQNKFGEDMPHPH

[2] = biological target: T3, Protein deacetylase HDAC6 (Homo sapiens) (UniProt Q9UBN7); assay: Inhibition of HDAC6 in human MV4-11 cells assessed as induction of alpha-tubulin hyperacetylation after 24 hrs by Western blot method; assay type: cell-based
T3 sequence (whole entry): T2 sequence (Q9UBN7 whole entry)
Summary of the method: (§1)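 MV4-11 cells were exposed to the inhibitor, from 5 nM to 10 µM for 24 h or at 50 nM for 10 min to 48 h. Lysates were immunoblotted for acetylated tubulin, acetylated histone H3 and HDAC6. Acetyl-tubulin was quantified by densitometry normalised to HSP90. MS-275 at 5 µM for 24 h was the comparator. Blots are representative of at least two independent experiments.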

MV4-11 [3] = assay: Cell cycle arrest in human MV4-11 cells assessed as accumulation at sub-G1 phase at 30 to 50 nM after 24 hrs by propidium iodide staining-based flow cytometric method; assay type: functional
Summary of the method: (§2)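 Cells were stained with propidium iodide and analysed by flow cytometry for cell-cycle distribution and the subG1 fraction (fragmented DNA). Representative of at least two independent experiments.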

Mus musculus [4] = assay: Antiarthritic activity in DBA/1J mouse collagen-induced arthritis model assessed as decrease in ratio of articular bone surface to articular bone volume at 42.3 mg/kg, ip administered every morning for 12 to 14 days measured post last dose by microCT method relative to vehicle-treated control; assay type: functional, organism-based
Mus musculus [5] = assay: Toxicity in DBA/1J mouse collagen-induced arthritis model assessed as effect on white blood cell count at 42.3 mg/kg, ip administered every morning for 12 to 14 days measured post last dose relative to vehicle-treated control; assay type: organism-based; conditions: in vivo
Mus musculus [6] = assay: Antiarthritic activity in DBA/1J mouse collagen-induced arthritis model assessed as reduction of articular bone erosion in arthritic hind paw at 42.3 mg/kg, ip administered every morning for 12 to 14 days measured post last dose by microCT method relative to vehicle-treated control; assay type: functional, organism-based
Mus musculus [7] = assay: Antiarthritic activity in DBA/1J mouse collagen-induced arthritis model assessed as decrease in clinical scores at 42.3 mg/kg, ip administered every morning for 6 days measured post last dose; assay type: functional, organism-based
Summary of the method: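 Collagen type II-induced arthritis in mice, second experiment, treated at 42.3 mg/kg (equimolar dose) versus vehicle. Clinical arthritis scores were followed from the beginning of treatment.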

Mus musculus [8] = assay: Toxicity in DBA/1J mouse collagen-induced arthritis model assessed as effect on hemoglobin concentration at 42.3 mg/kg, ip administered every morning for 12 to 14 days measured post last dose relative to vehicle-treated control; assay type: organism-based; conditions: in vivo
Mus musculus [9] = assay: Toxicity in DBA/1J mouse collagen-induced arthritis model assessed as effect on red blood cell count at 42.3 mg/kg, ip administered every morning for 12 to 14 days measured post last dose relative to vehicle-treated control; assay type: organism-based; conditions: in vivo
HEL = assay: Cell cycle arrest in human HEL cells at 5 uM after 24 hrs by propidium iodide staining-based flow cytometric method; assay type: functional
Jurkat = assay: Cell cycle arrest in human Jurkat cells at 5 uM after 24 hrs by propidium iodide staining-based flow cytometric method; assay type: functional
MV4-11 [10] = assay: Cell cycle arrest in human MV4-11 cells assessed as accumulation at sub-G1 phase at 5 uM after 24 hrs by propidium iodide staining-based flow cytometric method; assay type: functional; summary of the method: as §2
PBMC = assay: Induction of apoptosis in human PBMC at 5 uM after 24 hrs by Annexin V/propidium iodide staining-based flow cytometric method; assay type: cell-based
[11] = Inhibition of class 1 HDAC in human MV4-11 cells assessed as induction of histone hyperacetylation at 5 uM after 24 hrs by Western blot method; assay type: cell-based; summary of the method: as §1
Homo sapiens = species on record: Homo sapiens; assay: Selectivity ratio of Ki for recombinant human C-terminal GST-tagged HDAC2 to Ki for full length recombinant human N-terminal GST-tagged HDAC6
Summary of the method: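 Recombinant human HDAC2 and HDAC6 enzymes, fluorescence-based activity assay. […] IC50s were curve-fitted from duplicate determinations. Ki was calculated from IC50 by the Cheng–Prusoff equation, and the ratio was taken from these Ki values. TSA served as internal standard.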

SMILES: CN1CN2Cc3c(c4ccccc4n3Cc3ccc(C(=O)NO)cc3)C(C2)C1=O (centres undefined)
pKi (Histone deacetylase 8): 6.37
pKi (Histone deacetylase 2): 5.87
pKi [1]: 9.64
alpha-tubulin hyperacetylation (active/not active) [2]: inactive

SMILES: O=C(NO)c1ccc(Cn2c3c(c4ccccc42)CCN2C(=O)CCCC32)cc1 (centres undefined)
pKi (Histone deacetylase 8): 5.78
pKi (Histone deacetylase 2): 5.14
pKi [1]: 7.52

SMILES: Cc1[nH]c2ccccc2c1CCNCc1ccc(/C=C/C(=O)NO)cc1
Activity (MV4-11 [3]): Active

SMILES: CN1C(=O)C2CN(Cc3c2c2ccccc2n3Cc2ccc(/C=C/C(=O)NO)cc2)C1=O (centres undefined)
pKi (Histone deacetylase 8): 6.69
pKi (Histone deacetylase 2): 7.18
pKi [1]: 8.38

SMILES: CN1C(=O)C2c3c(n(Cc4ccc(C(=O)NO)cc4)c4ccccc34)CCN2C1=O (centres undefined)
pKi (Histone deacetylase 8): 6.12
pKi (Histone deacetylase 2): 6.00
pKi [1]: 8.73

SMILES: CN1C(=O)C2CN(Cc3c2c2cc(OCCN4CCOCC4)ccc2n3Cc2ccc(C(=O)NO)cc2)C1=O.Cl (centres undefined)
Activity (Mus musculus [4]): Active
pKi (Histone deacetylase 8): 6.14
Activity (Mus musculus [5]): Non-Toxic
pKi (Histone deacetylase 2): 6.50
Activity (Mus musculus [6]): Active
pKi [1]: 9.32
Activity (Mus musculus [7]): Active
Activity (Mus musculus [8]): Non-Toxic
Activity (Mus musculus [9]): Non-Toxic

SMILES: CN1C(=O)C2CN(Cc3c2c2ccccc2n3Cc2cccc(/C=C/C(=O)NO)c2)C1=O (centres undefined)
pKi (Histone deacetylase 8): 7.88
pKi (Histone deacetylase 2): 6.11
pKi [1]: 7.14

SMILES: CN1C(=O)C2CN(Cc3c2c2ccc4ccccc4c2n3Cc2ccc(C(=O)NO)cc2)C1=O (centres undefined)
pKi [1]: 8.75

SMILES: Nc1ccccc1NC(=O)c1ccc(CNC(=O)OCc2cccnc2)cc1 [ENTINOSTAT]
Activity (HEL): Active
Activity (Jurkat): Active
Activity (MV4-11 [10]): Active
Activity (PBMC): Toxic
inhibition (INH) [11]: Active

SMILES: O=C(/C=C/c1ccc(Cn2c3c(c4ccccc42)CCN2C(=O)CCCC32)cc1)NO (centres undefined)
pKi (Histone deacetylase 8): 6.14
pKi (Histone deacetylase 2): 6.63
pKi [1]: 7.85

SMILES: COc1ccc2c(c1)c1c(n2Cc2ccc(C(=O)NO)cc2)CN2CC1C(=O)N(C)C2 (centres undefined)
pKi (Histone deacetylase 8): 6.52
pKi (Histone deacetylase 2): 6.43
pKi [1]: 9.80
alpha-tubulin hyperacetylation (active/not active) [2]: inactive

SMILES: CN1CC2CN(Cc3c2c2ccccc2n3Cc2ccc(C(=O)NO)cc2)C1=O (centres undefined)
pKi (Histone deacetylase 8): 6.28
pKi (Histone deacetylase 2): 6.32
pKi [1]: 9.29
alpha-tubulin hyperacetylation (active/not active) [2]: Active

SMILES: O=C(NO)c1ccc(Cn2c3c(c4ccccc42)C2CCN(C3)C2)cc1 (centres undefined)
pKi (Histone deacetylase 8): 5.81
Ratio Ki (Homo sapiens): 940
pKi (Histone deacetylase 2): 5.21
pKi [1]: 8.19

More lines, now with the values ahead:

pKi (Histone deacetylase 8): 6.91
pKi (Histone deacetylase 2): 6.51
pKi [1]: 9.82
alpha-tubulin hyperacetylation (active/not active) [2]: Active
SMILES: COc1ccc2c(c1)c1c(n2Cc2ccc(C(=O)NO)cc2)CN2CC1C(=O)N(C)C2=O (centres undefined)

pKi (Histone deacetylase 8): 7.03
pKi (Histone deacetylase 2): 7.15
pKi [1]: 9.49
alpha-tubulin hyperacetylation (active/not active) [2]: Active
SMILES: COc1ccc2c3c(n(Cc4ccc(C(=O)NO)cc4)c2c1)CN1CC3C(=O)N(C)C1=O (centres undefined)

pKi (Histone deacetylase 8): 6.15
pKi (Histone deacetylase 2): 6.03
pKi [1]: 9.06
alpha-tubulin hyperacetylation (active/not active) [2]: Active
SMILES: CN1C(=O)N2Cc3c(c4ccccc4n3Cc3ccc(C(=O)NO)cc3)C(C2)C1=S (centres undefined)

pKi (Histone deacetylase 8): 6.00
pKi (Histone deacetylase 2): 5.28
pKi [1]: 9.15
SMILES: CN1C(=O)[C@@H]2CN(Cc3c2c2ccccc2n3Cc2ccc(C(=O)NO)cc2)C1=O

pKi (Histone deacetylase 8): 7.39
pKi (Histone deacetylase 2): 6.33
pKi [1]: 9.35
alpha-tubulin hyperacetylation (active/not active) [2]: inactive
SMILES: CN1C(=O)C2CN(Cc3c2c2ccccc2n3Cc2ccc(C(=O)NO)cc2)C1=S (centres undefined)

pKi (Histone deacetylase 8): < 4.40
pKi (Histone deacetylase 2): < 5.00
pKi [1]: < 4.70
SMILES: CN1C(=O)C2CN(Cc3c2c2ccccc2n3Cc2ccc(C(=O)O)cc2)C1=O (centres undefined)

pKi (Histone deacetylase 8): 6.53
pKi (Histone deacetylase 2): 5.50
pKi [1]: 8.70
SMILES: CN1C(=O)[C@H]2CN(Cc3c2c2ccccc2n3Cc2ccc(C(=O)NO)cc2)C1=O

pKi [1]: 10.10
SMILES: CN1C(=O)C2CN(Cc3c2c2cc(OCc4ccccc4)ccc2n3Cc2ccc(C(=O)NO)cc2)C1=O (centres undefined)

pKi [1]: 9.38
SMILES: CN1C(=O)C2CN(Cc3c2c2cc(O)ccc2n3Cc2ccc(C(=O)NO)cc2)C1=O (centres undefined)
